Bioassay records (PubChem BioAssay)
core dimer inh – blocks dimerization of HCV core protein; AID 1899; 300,000 tested, 0.33% active; TR-FRET GST/Flag-core106 dimerization, 1536-well; inhibition, % at 5 µM;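 active = inhibition above the mean of all tested compounds plus 3 SD, set per screening campaign, cut at about 45% in these data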
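System: GST/Flag-tagged HCV core106 proteins. Incubation: compound-protein-antibody incubation 4 h at 22.5 °C. Technique: HTRF with 340 nm excitation, 617/671 nm emission. Medium: KF-containing HEPES buffer, pH 7.45, DTT, CHAPS, BSA. Read-out: inhibition (%) from 671 over 617 nm ratio. Also added: Eu(K)-anti-GST 90 ng/mL plus XL665-anti-Flag 1 µg/mL.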
pCIP destab – lowers stability of the mouse p/CIP coactivator protein. F442A p/CIP-EGFP cells, EGFP fluorescence, 16 h. decrease of EGFP signal, % at 10 µM. 290,000 tested, 0.01% active;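 active = EGFP signal decrease of at least 30% at 10 µM or well 3 SD below plate mean, unless failing retest; inactive = the rest, including hits failing retest or dose response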
Target sequence (Q05BA5 1-1403): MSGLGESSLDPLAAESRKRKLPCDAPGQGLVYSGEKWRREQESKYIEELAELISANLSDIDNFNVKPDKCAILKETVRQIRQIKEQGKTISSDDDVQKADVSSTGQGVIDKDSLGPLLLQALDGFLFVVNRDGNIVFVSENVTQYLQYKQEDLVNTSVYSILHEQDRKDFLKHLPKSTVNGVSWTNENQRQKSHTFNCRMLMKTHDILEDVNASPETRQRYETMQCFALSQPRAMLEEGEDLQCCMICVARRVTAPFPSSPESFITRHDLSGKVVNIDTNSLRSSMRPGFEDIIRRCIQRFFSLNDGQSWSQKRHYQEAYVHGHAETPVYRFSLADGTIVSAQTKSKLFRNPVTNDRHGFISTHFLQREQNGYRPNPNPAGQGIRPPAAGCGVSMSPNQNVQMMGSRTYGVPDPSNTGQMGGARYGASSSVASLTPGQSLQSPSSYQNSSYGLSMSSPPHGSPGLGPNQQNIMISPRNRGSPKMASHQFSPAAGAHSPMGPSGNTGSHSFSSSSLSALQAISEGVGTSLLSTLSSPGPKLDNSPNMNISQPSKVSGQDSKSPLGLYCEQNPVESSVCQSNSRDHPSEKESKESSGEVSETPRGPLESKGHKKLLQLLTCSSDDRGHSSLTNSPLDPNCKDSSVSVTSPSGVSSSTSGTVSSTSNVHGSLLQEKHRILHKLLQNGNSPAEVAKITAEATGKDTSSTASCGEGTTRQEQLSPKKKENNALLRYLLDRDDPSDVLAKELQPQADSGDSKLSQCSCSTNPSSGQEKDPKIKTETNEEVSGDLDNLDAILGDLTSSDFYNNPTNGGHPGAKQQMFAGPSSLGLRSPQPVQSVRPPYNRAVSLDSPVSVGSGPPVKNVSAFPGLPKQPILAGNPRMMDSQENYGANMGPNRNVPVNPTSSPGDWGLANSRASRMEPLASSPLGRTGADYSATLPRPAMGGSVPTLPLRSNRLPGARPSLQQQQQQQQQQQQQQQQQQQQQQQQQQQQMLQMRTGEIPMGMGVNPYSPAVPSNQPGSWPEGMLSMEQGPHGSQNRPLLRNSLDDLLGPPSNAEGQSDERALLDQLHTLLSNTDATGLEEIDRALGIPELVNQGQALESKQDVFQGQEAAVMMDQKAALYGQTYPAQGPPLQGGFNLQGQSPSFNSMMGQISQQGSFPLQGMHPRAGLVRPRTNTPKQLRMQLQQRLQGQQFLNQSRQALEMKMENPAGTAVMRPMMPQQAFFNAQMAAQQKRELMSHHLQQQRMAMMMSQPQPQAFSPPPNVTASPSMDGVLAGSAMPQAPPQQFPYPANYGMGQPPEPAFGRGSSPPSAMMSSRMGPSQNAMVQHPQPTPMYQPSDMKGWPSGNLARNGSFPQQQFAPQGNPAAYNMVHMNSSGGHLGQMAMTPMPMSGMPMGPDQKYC
GPR7 antagonist – antagonists of human GPR7 (neuropeptides B/W receptor 1); P48145; GPR7-expressing cells, fluorescence antagonist assay; inhibition, % at 4.4 µM; 290,000 tested, 1.1% active; in the data active = inhibition above about 16%, passing the limit was not always enough;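 note: cells stimulated with the agonist NPW; 0% = agonist with vehicle and 100% = vehicle without agonist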
FID counter – fluorescent intercalator displacement, NS3 helicase counter-screen; DNA fluorescent intercalator displacement, fluorescence; inhibition, % at 7.9 µM; 290,000 tested, 0.17% active; in the data active = inhibition above about 37%;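 note: 0% = vehicle and 100% = reference compound; higher means more ethidium bromide displaced from hairpin DNA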
NS3 helicase inh – HCV NS3 helicase inhibition. NS3 helicase DNA unwinding, Cy5 molecular beacon fluorescence. inhibition, % at 10.9 µM. 290,000 tested, 0.56% active;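 active = inhibition above the mean of all tested compounds plus 3 SD, set per campaign, cut at about 35% in these data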;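 note: 0% = DMSO wells and 100% = thioflavine S control wells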
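Control set: DMSO versus 110 µM thioflavine S; Material: NS3 helicase fragment of HCV; Measured by: Cy5 fluorescence at 0 and 60 min, beacon hairpin quenching; Read-out basis: percent inhibition from t60/t0 fluorescence ratio; Times: reaction time 60 min, 25 °C; Repeats: single replicate; Compound dosing: single dose, 10.9 µM nominal final, DMSO 0.8% final.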
* hit, by the source's call; . = no result shown. Rows were chosen to be rich in hits. Some 1.9% of all compounds tested hit in one or more screens of this group.

SMILES	core dimer inh	pCIP destab	GPR7 antagonist	FID counter	NS3 helicase inh
Clc1ccc(-c2noc(CN3CCCC3)n2)cc1	-0.7	-3.5	-3.2	4.5	1.6
CC1CN(C(=O)c2ccc(NS(=O)(=O)c3ccc(F)c(F)c3)cc2)CC(C)O1 (configuration not stated)	-4.4	.	.	.	.
CCc1ccc(NC(=O)C2CCN(S(=O)(=O)c3ccc4c(c3)CC(C)N4C(C)=O)CC2)cc1 (configuration not stated)	20.5	-62.1	20.9*	-47.9	19.2
O=C1Nc2ccc(Br)cc2/C1=C/c1ccc(C(=O)O)cc1	18.2	-8.6	-2.9	-15.0	35.3
O=C(c1ccccn1)N(Cc1cccs1)C1(C(=O)NC2CCCCC2)CCCCC1	-0.3	19.7	3.0	-5.0	0.7
CCOC(=O)CNC(=S)n1ncnc1N	-13.3	16.0	16.5*	1.2	11.3
CSc1ncc(CN2CCCC(C(=O)Nc3ccc(-c4ccco4)cc3)C2)cn1 (configuration not stated)	57.3*	8.8	3.5	-24.6	-10.6
CCNC(=O)C1CCCN1C(=O)C(CCCN=C(N)N)NC(=O)C(CC(C)C)NC(=O)C(Cc1cn(Cc2ccccc2)cn1)NC(=O)C(Cc1ccc(O)cc1)NC(=O)C(CO)NC(=O)C(Cc1c[nH]c2ccccc12)NC(=O)C(Cc1cnc[nH]1)NC(=O)C1CCC(=O)N1 (configuration not stated)	5.5	22.2	5.1	43.6*	-92.2
Cc1cccc(NS(=O)(=O)c2ccc(NC(=O)CN(c3cc([N+](=O)[O-])ccc3C)S(C)(=O)=O)cc2)c1	4.2	4.9	65.8*	20.3	-5.2
Cc1ccc(CSC2=Nc3ccccc3C3=NC(CC(=O)NCc4ccco4)C(=O)N23)cc1 (configuration not stated)	64.2*	-3.8	3.3	-23.9	30.5
COc1cccc2c1C(=O)c1c(O)c3c(c(O)c1C2=O)C[C@@](O)(C(=O)CO)C[C@@H]3O[C@H]1C[C@H](N)[C@H](O)[C@H](C)O1	-14.8	-76.8	4.9	58.6*	8.2
Cc1cc(C)cc(-n2c3nc4ccccc4nc3c3c(=O)n(Cc4ccco4)cnc32)c1	59.6*	1.8	-7.9	-22.0	43.2*
O=C(NCc1ccc2c(c1)OCO2)c1cc([N+](=O)[O-])ccc1N1CCCCC1	13.5	0.6	36.6*	-11.0	-4.9
O=C(Nc1ccccc1N1CCOCC1)c1cc(-c2ccco2)nc2ccccc12	55.9*	-14.9	-18.3	-27.1	9.1
COC(=O)N/N=C/c1cc(OC)c(O)c([N+](=O)[O-])c1	-29.3	-7.6	-2.2	-3.9	-8.4
COc1ccc(/C=C2\C(=O)ON=C2c2ccccc2)cc1	3.2	-6.0	0.1	-0.3	4.0
Cc1ccccc1CSc1nnc(C)c(=O)[nH]1	-5.2	-5.2	17.4*	2.6	-5.2
CCCCn1c(N)c(N(CCOC)C(=O)CSCc2cccc(C)c2)c(=O)[nH]c1=O	-3.1	.	.	.	.
O=C(CCNS(=O)(=O)c1ccc(Br)s1)NC1CCCC1	-2.4	-1.8	-12.8	-1.9	3.8
O=C(C1CCCN(S(=O)(=O)c2ccc(Br)cc2)C1)N1CCOCC1 (configuration not stated)	-0.8	-2.5	-14.6	-12.4	0.0
Cc1ccc2c(c1)-c1[nH]c(=S)ncc1CS2	10.8	-3.8	-16.6	-3.5	15.2
Cc1c(CCC(=O)O)c(=O)oc2cc(OCc3ccccc3F)ccc12	4.0	-12.0	-8.3	-29.0	14.4
N#C/C(=C(/O)CCl)c1nc(-c2ccccc2)cs1	21.4	-4.6	18.8*	-1.6	1.7
C/C(=N\NC(=O)c1cccc(S(=O)(=O)N2CCCC2)c1)c1ccc(C)cc1	2.1	.	.	.	.
COc1ccc(NC(=O)Cn2cc(S(=O)(=O)Cc3ccccc3)c3ccccc32)c(OC)c1	52.0*	8.7	-1.9	-19.8	-0.6
CCCCNC(=O)CC1N=C2c3ccccc3N=C(SCC(=O)Nc3ccc(OC)cc3)N2C1=O (configuration not stated)	1.8	45.9*	-8.4	-27.3	-0.6
CCN(CC)C(=O)COc1ccc(-c2nnc(Nc3ccc(OC)c(C(=O)NC)c3)c3ccccc23)cc1	0.9	2.7	18.9*	-35.6	22.2
O=C(NC(=S)Nc1ccc(Cl)c(C(=O)O)c1)c1ccco1	10.0	-0.7	-21.8	-1.1	-1.8
O=C1CC(Nc2ccc(N3CCOCC3)cc2)C(=O)N1c1ccccc1F (configuration not stated)	-29.6	2.9	4.0	-12.0	23.4
